Measurements taken from ChEMBL document CHEMBL1926521, “Arylcyanoacrylamides as inhibitors of the Dengue and West Nile virus proteases” (Bioorg Med Chem, 2011).
Active and inactive are the calls of the source. No cut-off for these calls is given here.

Assays:
Dengue virus [1] = test: Inhibition of Dengue virus NS2B-NS3 protease expressed in Escherichia coli BL21 lambda (DE3) using Abz-NleKRRS-3-(NO2)Y as substrate at 50 uM preincubated for 15 mins before substrate addition measured up to 15 mins by spectrofluorimetry
Method in brief: (§1)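 Single-concentration screen against His-tagged NS2B-NS3 protease (Ni²⁺-affinity purified from E. coli). Enzyme was 100 nM for Dengue or 150 nM for West Nile. Inhibitor at 50 µM was preincubated 15 min with enzyme, then internally quenched FRET substrate (final 50 µM) was added. Read at ex 320/em 405 nm for 15 min. Rate taken as RFU/s; % inhibition is the mean of triplicates.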

West Nile virus = test: Inhibition of West Nile virus NS2B-NS3 protease expressed in Escherichia coli BL21 lambda (DE3) using Abz-GLKRGG-3-(NO2)Y as substrate at 50 uM preincubated for 15 mins before substrate addition measured up to 15 mins by spectrofluorimetry; method in brief: as §1
Prothrombin [2] = target: T1, Prothrombin (Homo sapiens, UniProt P00734); test: Inhibition of human thrombin using Boc-VPR-AMC as substrate at 25 uM preincubated for 15 mins before substrate addition measured up to 10 mins by spectrofluorimetry
[3] = Inhibition of Dengue virus NS2B-NS3 protease expressed in Escherichia coli BL21 lambda (DE3) using Abz-NleKRRS-3-(NO2)Y as substrate compound preincubated for 15 mins before substrate addition measured up to 15 mins by spectrofluorimetry
[4] = Inhibition of West Nile virus NS2B-NS3 protease expressed in Escherichia coli BL21 lambda (DE3) using Abz-GLKRGG-3-(NO2)Y compound preincubated for 15 mins before substrate addition measured up to 15 mins by spectrofluorimetry
Prothrombin [5] = target: T1, Prothrombin; test: Inhibition of human thrombin using Boc-VPR-AMC as substrate compound preincubated for 15 mins before substrate addition measured up to 10 mins by spectrofluorimetry
Dengue virus [6] = test: Binding affinity to Dengue virus NS2B-NS3 protease catalytic center assessed as quenching of Trp50 intrinsic fluorescence
Dengue virus [7] = test: Binding affinity to Dengue virus NS2B-NS3 protease catalytic center assessed as quenching of Trp50 intrinsic fluorescence in presence of aprotinin
[8] = Selectivity ratio of Ki for human thrombin to Ki for Dengue virus NS2B-NS3 protease
[9] = Selectivity ratio of Ki for human thrombin to Ki for West Nile virus NS2B-NS3 protease

SMILES	inhibition (Dengue virus [1])	inhibition (West Nile virus)	inhibition (Prothrombin [2])	other results
CC(C)c1ccc(/C=C(\C#N)C(=O)NCC2CCCO2)cc1 (stereo unspecified)	28.2%	46.3%	14.4%	Ki [3]: 98.1 µM; Ki [4]: 101 µM; Ki (Prothrombin [5]): 165 µM; Activity (Dengue virus [6]): Active; Activity (Dengue virus [7]): inactive
N#C/C(=C\c1ccc(O)cc1)C(N)=O	51.7%	55%	24.4%	Ki [3]: 35.7 µM; Ki [4]: 44.6 µM; Ki (Prothrombin [5]): 102 µM; Ratio Ki [8]: 2.8; Ratio Ki [9]: 2.3
N#C/C(=C\c1ccc(N2CCOCC2)o1)C(=O)NC1CC1	10.5%	24%	47%	Ki [3]: 184 µM; Ki [4]: > 200 µM; Ki (Prothrombin [5]): 23.4 µM
C/C(=C(/C#N)C(N)=O)c1ccccc1	inactive	13.7%	7.3%	–
CN(C)c1ccc(/C=C(\C#N)C(=O)N2CCOCC2)cc1	43.3%	38.1%	25.1%	–
N#C/C(=C\c1ccc(O)cc1)C(=O)NC1CC1	44.7%	57.3%	18.8%	–
CN(C)c1ccc(/C=C(\C#N)C(=O)NC2CC2)cc1	22.6%	33.2%	23.7%	–
COc1cccc(/C=C(\C#N)C(N)=O)c1	16.3%	12.3%	9.6%	–
CCC/C(=C(/C#N)C(N)=O)c1ccccc1	6.7%	15.3%	11.1%	–
N#C/C(=C\c1cc(O)c(O)c([N+](=O)[O-])c1)C(N)=O	24.3%	28.2%	22.5%	–
CN1CCN(c2ccc(/C=C(\C#N)C(=O)NC3CC3)cc2)CC1	37.4%	47.8%	21.8%	–
N#C/C(=C\c1ccc(Br)s1)C(=O)NC1CC1	inactive	10.5%	17.9%	–
N#C/C(=C\c1cccc(C(=O)O)c1)C(=O)NC1CC1	20.2%	20.1%	11.9%	–
N#C/C(=C\c1ccccc1N1CCOCC1)C(N)=O	10.4%	7.7%	7.4%	–
COc1ccc(/C=C(\C#N)C(=O)N[C@@H](CO)C(=O)NC2CC2)cc1	23%	31.7%	23.3%	–
N#C/C(=C\c1ccc(Br)cc1)C(N)=O	11.6%	15.9%	13.6%	–

SMILES	inhibition (Dengue virus [1])	inhibition (West Nile virus)	inhibition (Prothrombin [2])	other results
N#C/C(=C\c1ccc(O)c(O)c1)C(N)=O	34.9%	28.8%	18.4%	–
N#C/C(=C\c1cccc(N2CCOCC2)c1)C(=O)NC1CC1	18.5%	20.5%	9.7%	–
N#C/C(=C\c1ccc(Br)o1)C(=O)NC1CC1	15.6%	23.9%	26.9%	–
CC(=C\c1ccccc1)/C=C(\C#N)C(=O)NCC1CCCO1 (stereo unspecified)	36.8%	30.1%	28.7%	–
CC(C)/C(=C(\C#N)C(N)=O)c1ccccc1	inactive	13.8%	10.1%	–
CN(C)c1ccc(/C=C(\C#N)C(=O)NCC2CCCO2)cc1 (stereo unspecified)	23.3%	28.1%	19.8%	–
N#C/C(=C\c1ccc(C(=O)O)cc1)C(=O)NC1CC1	20%	31%	15.9%	–
COc1cc(/C=C(\C#N)C(N)=O)ccc1OCc1ccccc1	inactive	inactive	16%	–
N#C/C(=C\c1ccccc1)C(N)=O	15%	9.3%	12.5%	–
N#C/C(=C\c1ccc(Br)cc1)C(=O)NC1CC1	10.9%	22.6%	inactive	–
N#C/C(=C\c1cccc(C(=O)NC2CC2)c1)C(=O)NC1CC1	10.8%	19.1%	8%	–
N#C/C(=C\c1ccc(Br)s1)C(N)=O	20.2%	19.2%	26.3%	–
C/C(=C(\C#N)C(N)=O)c1ccc(O)cc1	13.2%	22.7%	inactive	–
N#C/C(=C\c1ccc(N2CCCCC2)cc1)C(N)=O	14%	24.2%	20%	–
N#C/C(=C\c1ccc(C(=O)N2CCCCC2)cc1)C(N)=O	22.3%	24%	inactive	–
